Source: PubChem
A selection: hits, their analogues and other compounds. The true share with any hit is near 10%.
L major viab – inhibitors of Leishmania major promastigote growth. Leishmania major promastigotes, resazurin fluorescence viability. inhibition, % at 10 µM. 200,000 tested, 9% active. AID 1063; in the data active means inhibition above about 50%;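 further: promastigotes grown with compound for 44 hours at 28 °C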
Diaphorase act – activates diaphorase or chemically reduces, flagging diaphorase assay artifacts; activation factor at 20 µM; Diaphorase/resazurin coupled assay, resorufin fluorescence, 16 min; active compounds read high; 1 = vehicle wells, 0 = NADH-free wells; 190,000 tested, 0.005% active;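 active means diaphorase activity raised at least twofold by the compound at 20 µM; inactive means activation factor below 2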
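Material: Purified diaphorase enzyme from Clostridium kluyveri | Buffer or medium: 50 mM HEPES pH 7.4 with 4.542 mM MgCl2, 0.005% Tween 20 | Times: 16 min enzyme reaction, ambient temperature | Signal: Red resorufin fluorescence at 544/590 nm excitation/emission | Measure: Increased resorufin signal from activators or reducing compounds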
WT yeast gro inh – growth inhibition of WT yeast, mitochondrial fusion screen; mitochondrial fusion phenotypic screen, WT strain; AID 1362; inhibition, % at 10 µM; 190,000 tested, 2.1% active; in the data active means inhibition above about 58%; tested in S. cerevisiae
PMI act satM6P – activators of human phosphomannose isomerase at near-saturating mannose 6-phosphate. P34949. 190,000 tested, 0.34% active. activation factor at 20 µM. coupled PMI enzyme assay, resazurin fluorescence, 20 min; active compounds read high; 1 = untreated enzyme, 0 = substrate-free blank;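 active means activation factor of 2 or more at 20 µM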
Target sequence (P34949 whole entry, looked up): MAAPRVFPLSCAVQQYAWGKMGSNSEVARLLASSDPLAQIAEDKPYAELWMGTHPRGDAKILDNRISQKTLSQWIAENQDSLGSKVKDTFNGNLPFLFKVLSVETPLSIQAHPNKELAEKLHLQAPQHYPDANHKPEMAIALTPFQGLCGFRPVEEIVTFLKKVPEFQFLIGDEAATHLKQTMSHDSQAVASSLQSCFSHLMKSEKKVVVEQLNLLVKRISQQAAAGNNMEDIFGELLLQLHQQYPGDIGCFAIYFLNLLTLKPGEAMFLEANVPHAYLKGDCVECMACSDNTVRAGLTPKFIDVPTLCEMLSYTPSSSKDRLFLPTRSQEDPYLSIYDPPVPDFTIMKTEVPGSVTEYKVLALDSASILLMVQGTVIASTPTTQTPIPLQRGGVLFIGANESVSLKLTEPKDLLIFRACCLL
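Test system: Human PMI in coupled enzyme assay | Input: 15 ng/mL PMI | Medium: HEPES-buffered pH 7.4 with magnesium and detergent | Compound: One concentration, 20 µM, in 1% DMSO | Incubation: Enzyme reaction with compound 20 min at room temperature | Detection: Diaphorase-driven resazurin-to-resorufin fluorescence, excitation 544, emission 590 nm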
PMI act – activators of human phosphomannose isomerase. purified human PMI, coupled resazurin fluorescence, 20 min; active compounds read high; 1 = vehicle control, 0 substrate-free wells. activation factor at 20 µM. 190,000 tested, 0.005% active. AID 1214;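 active means activation factor of 2 or more at 20 µM, relative to plate controls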
An asterisk follows results filed as active; · = no result shown.

SMILES	L major viab	Diaphorase act	WT yeast gro inh	PMI act satM6P	PMI act
COc1ccccc1C(c1nnnn1Cc1ccccc1)N1CCN(C2CCCC2)CC1 (centres undefined)	12	0.9	-11	1.2	1.2
CCCn1c(SCC(=O)N2N=C3/C(=C/c4ccc(OC)cc4)CCCC3C2c2ccc(OC)cc2)n[nH]c1=O (centres undefined)	92*	0.8	34	0.9	0.8
CCCCNC(=S)N(C)/N=C/c1ccc2c(c1)OCO2	-5	0.9	78*	0.9	0.8
Cc1ccc(CNC(=O)CCC2CCCN(Cc3c(C)nn(C(C)C)c3C)C2)o1 (centres undefined)	-5	0.9	1	1	1
Cc1ccc(/C=N/NC(=O)c2cccc([N+](=O)[O-])c2)o1	-7	0.8	5	0.9	0.8
COc1ccc(-n2nc(C(=O)NCC(=O)NCC3COc4ccccc4O3)c3ccccc3c2=O)cc1 (centres undefined)	5	0.8	-6	1	0.9
CCCSc1nc2cc(C)c(C)cc2n1CC(O)CO (centres undefined)	-4	0.9	10	0.9	1
CCc1ccccc1NC(=O)/C(=C/c1ccco1)c1ccccc1	12	1	59*	1.1	1.1
Cn1cc(CC(=O)NCCN2CCOCC2)c2ccccc21	-5	1	-8	0.9	1
CCOc1cc(/C=N/NC(=O)COc2ccc(C)cc2)ccc1OC(=O)c1cccs1	1	0.8	7	0.9	0.8
COc1ccccc1C1C(C(=O)NCc2ccccc2)=C(C)Nc2ncnn21 (centres undefined)	-9	0.9	15	0.9	0.9
CCC(=O)Nc1ccc(NC(=S)NC(=O)/C=C/c2ccccc2)cc1	81*	1	-8	1	0.9
Cc1ccc(-c2cc(C(F)(F)F)n3nc(C(=O)NCCCn4ccnc4)cc3n2)cc1C	100*	1	47	0.8	0.9
COc1ccc(NC(=O)Cn2nnc(-c3ccc(CN4CCOCC4)cc3)n2)c(OC)c1	83*	0.9	-6	1	1
COc1ccccc1/C=N/NC(=Nc1ccc(C)cc1)c1nc2ccccc2s1	26	0.8	-17	1	0.9
N#Cc1ccc(/C=C/C(=O)c2ccco2)cc1	31	0.9	0	1.3	1.3
O=C(CN1CCCc2ccccc21)N/N=C/c1c(O)ccc2ccccc12	99*	0.7	-27	0.9	0.9
O=C(OCc1nc2ccccc2s1)[C@@H]1CCCN1S(=O)(=O)c1ccccc1F	-4	0.8	-36	0.9	0.9
Cc1cc(/C=C2/NC(=O)NC2=O)c(C)n1C	-1	0.8	-6	0.8	1.1
CC(Oc1ccccc1)C(=O)NC1CC(C)(C)NC(C)(C)C1 (centres undefined)	-4	0.9	0	1	1
Fc1ccc(CNc2nc(-c3ccccc3)nc3ccccc23)cc1	69*	0.8	76	0.9	0.8
CCc1ccc(NC(=O)N(C2CCCCC2)C(C)c2cccnc2)cc1 (centres undefined)	90*	0.9	3	1	1
CCCN1C2CCCC1CC(NC(=S)Nc1cc(C)cc(C)c1)C2 (centres undefined)	54*	0.8	-8	1	0.9
COc1ccc(O)c(CN2CCN(C/C=C/c3ccccc3)CC2)c1	85*	0.9	4	1	1
Cc1cccc(N2CCN(C(=O)C(NS(=O)(=O)c3cccs3)c3ccccc3)CC2)c1C (centres undefined)	62*	0.9	38	1	1
SMILES	L major viab	Diaphorase act	WT yeast gro inh	PMI act satM6P	PMI act
Cc1cc(C)c(C)c(N=Nc2nc3ccccc3n2C)c1C	37	0.9	84*	0.8	0.8
O=C(O)C1CC(O)CN1c1nc(Cl)ccc1[N+](=O)[O-] (centres undefined)	-6	0.5	8	0.4	0.7
CC(C)OC(=O)c1ccc(NC(=O)Cn2c(-c3nonc3N)nc3ccccc32)cc1	51*	1	-8	1.1	1.1
COc1ccc(C(=O)C2CCCN(C3Cc4ccccc4C3)C2)cc1OC (centres undefined)	93*	·	4	·	·
Cc1[nH]c2ccccc2c1C(=O)C(C)OC(=O)c1ccc([N+](=O)[O-])o1 (centres undefined)	99*	1	46	0.7	0.9
COC(=O)c1c(C)[nH]c(C(=O)CSc2ncnc3sc(-c4ccccc4)cc23)c1C	-1	1	8	1	1
S=c1[nH]nc(-c2ccco2)n1/N=C/c1ccc(Cl)c(Cl)c1	-7	0.7	76*	0.9	0.9
CCCCOC(=O)/C(=C/C=C/c1ccccc1)NC(=O)c1ccccc1	27	0.9	2	0.9	1
Cc1cc(C)cc(NC(=S)NCC2CCCO2)c1 (centres undefined)	11	0.8	5	1	1
COc1cccc(-c2nnc(NC(=O)c3ccc4ncsc4c3)o2)c1	82*	1.1	46	1.3	1.3
CN(c1ccccc1)c1ccc(/C=N/NC(=O)CC#N)cc1	-3	0.9	-9	0.9	1
CN(CC(=O)Nc1ccncc1)S(=O)(=O)c1ccc(Br)cc1	-1	0.8	10	1.3	1.2
Cc1onc(-c2ccccc2Cl)c1C(=O)Nc1ccccc1	-3	0.9	-14	0.9	0.9
COc1ccc(C(=O)C2CCCN(C(=O)c3cc(C)nc(C)n3)C2)cc1OC (centres undefined)	-1	1.1	-13	1.1	1.1
Cc1ccc(C(c2nnnn2CCc2ccccc2)N2CCC(C)CC2)cc1 (centres undefined)	38	0.8	74*	1.1	1.1
COc1ccc(C(=O)CSc2nnc(-c3cccnc3)n2Cc2ccco2)cc1	2	0.9	0	1.1	1.1
CCOc1ccc(OCC)c(S(=O)(=O)NCCOC23CC4CC(CC(C4)C2)C3)c1	78*	0.8	74*	1	0.9
CCCc1c(CC)c(=N)c2ccccc2n1C	53*	1.1	0	1	0.9
COc1ccc(NC2=CC(=O)N(C)C2=O)cc1	-2	0.9	-8	0.5	0.9
O=C(N/N=C/c1ccc([N+](=O)[O-])o1)c1cn(-c2ccccc2)nc1-c1ccc(Cl)cc1	76*	0.8	0	1.4	1.4
COc1c(S(=O)(=O)NCCN2CCOCC2)ccc(Cl)c1Cl	67*	0.8	4	0.9	0.8
CCOC(=O)C1CCN(Cc2ccc(N(C)C)cc2)CC1	44	0.8	-10	0.9	0.9
CCOc1ccccc1C(=O)N(C)Cc1cc2ccccc2[nH]c1=O	-5	0.9	40	0.9	0.9
COc1ccc2cc3cc(C(=O)NCCN4CCc5ccccc5C4)oc3nc2c1	99*	1	-5	1	1
c1ccc(SCCN2CCc3ccccc3C2)cc1	0	0.7	-6	0.9	0.9
COc1cc(/C=C/C(=O)c2c(O)ccc3c(C)cc(=O)oc23)ccc1O	99*	0.7	21	0.9	0.8
CCOc1ccc(OCCCCn2ccnc2)cc1	4	0.8	4	0.9	0.9
CC1SC(=NC(=O)C(C)N2C(=O)c3ccccc3C2=O)NC1=O (centres undefined)	-6	1	3	1.1	1.1
